Screens deposited in PubChem by The Scripps Research Institute Molecular Screening Center.
5HT1a ag = activates the human 5-HT1a serotonin receptor. P08908. CHO 5-HT1a Ga15 NFAT-bla reporter, FRET ratio; 0% basal, 100% maximal reference agonist. activation, % at 10 µM. 65,000 compounds, 0.56% hits;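 active = activation above the screen-wide mean activation plus 3 SD, cut at about 19% in these data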;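 also: 0% = DMSO wells and 100% = 5-CT at EC100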
Target sequence (P08908 whole entry, looked up): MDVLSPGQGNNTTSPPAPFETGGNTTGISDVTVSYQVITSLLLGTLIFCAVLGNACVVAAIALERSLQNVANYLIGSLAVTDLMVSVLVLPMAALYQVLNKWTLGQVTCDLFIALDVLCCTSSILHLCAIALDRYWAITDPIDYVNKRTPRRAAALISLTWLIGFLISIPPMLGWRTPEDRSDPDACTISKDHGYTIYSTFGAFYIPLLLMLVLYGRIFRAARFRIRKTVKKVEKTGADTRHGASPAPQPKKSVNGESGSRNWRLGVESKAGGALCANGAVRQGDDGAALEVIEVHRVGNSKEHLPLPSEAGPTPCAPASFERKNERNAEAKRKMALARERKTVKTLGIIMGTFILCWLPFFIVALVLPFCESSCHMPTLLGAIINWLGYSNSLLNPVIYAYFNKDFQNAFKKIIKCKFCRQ
5HT1E antag = 5-HT1E (human) receptor antagonism | CHO 5-HT1E Ga15 NFAT-bla reporter, FRET, antagonist | inhibition, % at 6 µM | 65,000 compounds, 0.99% hits;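 active = inhibition above a set limit, the mean inhibition across every tested compound plus 3 SD, cut at about 29% in these data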;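 also: signal is the 460 over 535 nm emission ratio of beta-lactamase substrate; 0% = agonist plus DMSO wells and 100% = wells without agonist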
S1P3 agonist = activates the human S1P3 receptor; Q99500; S1P3 NFAT-BLA reporter cells, agonism, FRET ratio; relative to 1 µM S1P, basal subtracted; activation, % at 4.5 µM; 60,000 compounds, 0.1% hits;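 active = activation above the screen-wide mean plus 3 SD, cut at about 4.5% in these data, passing the limit was not always enough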
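Assay system: CHO cells stably expressing human S1P3, Gα16 and NFAT-β-lactamase reporter. Timing: overnight plating, 4 h compound 37 °C, 2 h substrate RT. Signal: β-lactamase FRET emission ratio 460/535 nm. Measure: percent activation versus median 1 µM S1P response, basal-subtracted, per plate. Repeats: primary screen single test, confirmation screen in triplicate.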
5HT1E ag = 5-HT1E (human) receptor agonism; activation, % at 6 µM; CHO 5-HT1E Ga15 NFAT-bla reporter, FRET; 0% DMSO wells, 100% control agonist wells; AID 574; 65,000 compounds, 0.69% hits; P28566;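 active = activation above a set limit, the screen-wide mean activation plus 3 SD, cut at about 8.5% in these data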;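 also: 100% = positive control agonist at 1 µM giving full maximal response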
5HT1a antag = 5-HT1a (human) receptor antagonism; CHO 5-HT1a Ga15 NFAT-bla reporter, antagonist mode; inhibition, % at 10 µM; 62,000 compounds, 0.68% hits;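 active = inhibition above the mean of all tested compounds plus 3 SD, cut at about 43% in these data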;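 also: receptor stimulated by 5-CT agonist at 100 nM near EC80; beta-lactamase reporter measured by ratiometric fluorescence of a cleavable substrate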
S1P1 ag-PAM = activates or potentiates agonism at human S1P1 receptor; P21453; S1P1 CRE-bla cells, forskolin, beta-lactamase FRET, potentiator mode; S1P1 agonist co-added at EC20, 2 nM; 100% = saturating reference agonist, 0% = basal; activation, % at 9.5 µM; 56,000 compounds, 0.57% hits;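 active = activation above a cutoff set at the mean activation of all tested compounds plus 3 SD, cut at about 54% in these data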;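 also: forskolin at 4 µM as EC80 and the EC20 agonist is SEW2871; 100% = SEW2871 at its EC100 plus forskolin at EC80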
* = called active by the depositor. Sampled rows, rich in hits. Any-hit rate of the full collection: about 3%.

For CCN(CC)S(=O)(=O)c1ccc(NCc2ccccc2)nc1 the results were 5HT1a ag -1, 5HT1E antag 3, S1P3 agonist -1, 5HT1E ag 0 and 5HT1a antag 15.
`Cc1ccc(C)n1-c1ccc(-c2nnc3n2CCCCC3)s1` gave 5HT1a ag 1, 5HT1E antag -4, S1P3 agonist 0, 5HT1E ag 1, 5HT1a antag -10 and S1P1 ag-PAM 3.
`COc1ccc(CCNc2ncnc3c2oc2ccccc23)cc1OC` gave 5HT1a ag 0, 5HT1E antag 12, S1P3 agonist -1, 5HT1E ag 0, 5HT1a antag 5 and S1P1 ag-PAM 116*.
For CC1=C(C(=O)OC2CCCCCCC2)C(c2ccc(O)cc2)NC(=O)N1 (centres undefined) the results were 5HT1a ag -3, 5HT1E antag 29*, S1P3 agonist -1, 5HT1E ag 0, 5HT1a antag 26 and S1P1 ag-PAM 22.
CC1=C(C(=O)OCc2ccc3c(c2)OCO3)C(c2ccc(F)cc2)NC(=O)N1 (centres undefined) was read as 5HT1a ag -3, 5HT1E antag 29*, S1P3 agonist -1, 5HT1E ag -2, 5HT1a antag 22 and S1P1 ag-PAM 94*.
For CC1=C(C(=O)OCc2ccc3c(c2)OCO3)C(c2ccccc2)NC(=O)N1 (centres undefined) the results were 5HT1a ag 2, 5HT1E antag 16, S1P3 agonist -1, 5HT1E ag 0, 5HT1a antag 18 and S1P1 ag-PAM 88*.
For Cc1ccccc1N1CCN(Cc2cccc(C(=O)O)c2)CC1 the results were 5HT1a ag 0, 5HT1E antag 4, S1P3 agonist -1, 5HT1E ag 22*, 5HT1a antag 8 and S1P1 ag-PAM -6.
`CCc1ccc2oc(-c3cc(N)cc(C)c3O)nc2c1` gave 5HT1a ag -2, 5HT1E antag -2, S1P3 agonist -1, 5HT1E ag -1, 5HT1a antag 32 and S1P1 ag-PAM 65*.
Screening CSc1nc2sc3c(c2c2nnnn12)CCCC3 returned 5HT1a ag 10, 5HT1E antag -9, S1P3 agonist -2, 5HT1E ag 14* and S1P1 ag-PAM -9.
CCN(CC)c1nc2n(c(=O)n1)CCN2CC was read as 5HT1a ag 0, 5HT1E antag -6, S1P3 agonist 0, 5HT1E ag 0, 5HT1a antag -5 and S1P1 ag-PAM 3.
For COc1cc(C2C(C#N)=C(N)Oc3cc(N)ccc32)cc(OC)c1OC (centres undefined) the results were 5HT1a ag 1, 5HT1E antag 57*, S1P3 agonist -4, 5HT1E ag 0 and S1P1 ag-PAM -14.
For CCOc1ccc2oc(-c3ccccc3)c(C(=O)N3CCN(CCO)CC3)c2c1 the results were 5HT1a ag -4, 5HT1E antag 4, S1P3 agonist 0, 5HT1E ag -1, 5HT1a antag -10 and S1P1 ag-PAM -31.
Screening CC1CCCN(C(C(=O)Nc2ccc3c(c2)OCO3)c2ccccc2)C1 (centres undefined) returned 5HT1a ag -2, 5HT1E antag 13, S1P3 agonist 0, 5HT1E ag 1, 5HT1a antag 49* and S1P1 ag-PAM 34.
`COc1cccc(NC(=O)N2CCC(N3CCCCC3)CC2)c1` gave 5HT1a ag -3, 5HT1E antag 7, S1P3 agonist -1, 5HT1E ag 0, 5HT1a antag -2 and S1P1 ag-PAM -8.
`COC(=O)c1ccc(C)c(NS(=O)(=O)c2ccc3c(c2)OCCO3)c1` gave 5HT1a ag -1, 5HT1E antag 60*, S1P3 agonist -1, 5HT1E ag -1, 5HT1a antag 33 and S1P1 ag-PAM 5.
For CCCn1c2ccccc2c2nnc(SCC(=O)Nc3ncccn3)nc21 the results were 5HT1a ag 9, 5HT1E antag 31*, S1P3 agonist 1, 5HT1E ag 0, 5HT1a antag -6 and S1P1 ag-PAM -31.
`Cc1cccc(C)c1OCC(O)CN` (centres undefined) gave 5HT1a ag -4, 5HT1E antag 3, S1P3 agonist 0, 5HT1E ag 24*, 5HT1a antag -3 and S1P1 ag-PAM 7.
Screening COCCCNC(=O)c1c(N)n(-c2cccc(S(N)(=O)=O)c2)c2nc3ccccc3nc12 returned 5HT1a ag 6, 5HT1E antag -2, S1P3 agonist 1, 5HT1E ag 3, 5HT1a antag -25 and S1P1 ag-PAM -14.
`COc1cccc(OC)c1C(=O)N1CCN(Cc2ccccc2C)CC1` gave 5HT1a ag -4, 5HT1E antag -10, S1P3 agonist -2, 5HT1E ag 1, 5HT1a antag 6 and S1P1 ag-PAM -10.
For CCSc1nnc(NC(=O)CSc2nc3c(c(=O)n2CCOC)SC(C)C3)s1 (centres undefined) the results were 5HT1a ag -2, 5HT1E antag -1, S1P3 agonist -1, 5HT1E ag 2, 5HT1a antag -5 and S1P1 ag-PAM -16.
Screening COc1cc(C(=O)Nc2nc3ccccc3[nH]2)cc(OC)c1OC returned 5HT1a ag -1, 5HT1E antag 10, S1P3 agonist -1, 5HT1E ag 0, 5HT1a antag -5 and S1P1 ag-PAM -29.
`Cc1c(/C=N/n2cnnc2)c2ccccc2n1C` gave 5HT1a ag 1, 5HT1E antag 0, S1P3 agonist -1, 5HT1E ag 0 and 5HT1a antag 7.
Screening Cc1cc(=O)oc2cc(OCC(O)CN3CCN(c4ccccc4)CC3)ccc12 (centres undefined) returned 5HT1a ag 10, 5HT1E antag 2, S1P3 agonist -1, 5HT1E ag 1, 5HT1a antag 46* and S1P1 ag-PAM 11.
`CCCC(c1nnnn1C1CCCCC1)N1CCN(c2ncccn2)CC1` (centres undefined) gave 5HT1a ag 1, 5HT1E antag 2, S1P3 agonist -1, 5HT1E ag 0, 5HT1a antag 8 and S1P1 ag-PAM 0.
Screening CCCCCCC1/C(=N/O)CCC1C(=O)OC (centres undefined) returned 5HT1a ag 1, 5HT1E antag -9, S1P3 agonist 0, 5HT1E ag 0, 5HT1a antag -3 and S1P1 ag-PAM -11.
Screening Cc1c(-c2ccccc2)nc(N)c(C#N)c1-c1ccco1 returned 5HT1a ag 17, 5HT1E antag 31*, S1P3 agonist 0, 5HT1E ag 0, 5HT1a antag -2 and S1P1 ag-PAM -81.
For Cc1ccccc1OCCCCc1c(C)n[nH]c1C the results were 5HT1a ag -3, 5HT1E antag 9, S1P3 agonist -2, 5HT1E ag 0, 5HT1a antag 15 and S1P1 ag-PAM 131*.
Screening O=C(NC1CC1)C1C2C3C4CC5C3C5C4C12 (centres undefined) returned 5HT1a ag -1, 5HT1E antag 3, S1P3 agonist 0, 5HT1E ag 0, 5HT1a antag 5 and S1P1 ag-PAM -5.
